From ChEMBL document CHEMBL1122331, “Conformational effects on the activity of drugs. 10. Synthesis, conformation, and pharmacological properties of 1-(2,5-dimethoxyphenyl)-2-aminoethanols and their morpholine analogues” (J Med Chem, 1983)

Tests used:
[1] = molecular target: T1, Adrenergic receptor alpha-1 (Rattus norvegicus, UniProt P15823+P23944+P43140); assay: (§1) Tested for Alpha adrenergic receptor antagonistic activity on isolated rat vas deferens; format: functional, tissue-based
T1 sequence (P15823 whole entry): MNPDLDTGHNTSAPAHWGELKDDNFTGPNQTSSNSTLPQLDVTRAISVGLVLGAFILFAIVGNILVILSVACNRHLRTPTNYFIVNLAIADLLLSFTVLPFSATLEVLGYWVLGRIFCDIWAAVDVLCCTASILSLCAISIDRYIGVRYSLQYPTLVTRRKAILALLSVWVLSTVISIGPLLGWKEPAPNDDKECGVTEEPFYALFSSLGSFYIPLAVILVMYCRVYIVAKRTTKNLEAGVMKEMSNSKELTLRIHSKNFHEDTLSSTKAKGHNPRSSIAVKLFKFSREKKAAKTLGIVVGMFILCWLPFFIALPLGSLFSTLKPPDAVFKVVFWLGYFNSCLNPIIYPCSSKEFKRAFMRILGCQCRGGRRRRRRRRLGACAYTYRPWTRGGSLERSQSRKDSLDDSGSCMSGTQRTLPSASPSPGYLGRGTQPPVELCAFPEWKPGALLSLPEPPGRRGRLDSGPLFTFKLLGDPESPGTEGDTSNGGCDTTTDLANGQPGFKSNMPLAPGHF
T1 sequence (P23944 whole entry): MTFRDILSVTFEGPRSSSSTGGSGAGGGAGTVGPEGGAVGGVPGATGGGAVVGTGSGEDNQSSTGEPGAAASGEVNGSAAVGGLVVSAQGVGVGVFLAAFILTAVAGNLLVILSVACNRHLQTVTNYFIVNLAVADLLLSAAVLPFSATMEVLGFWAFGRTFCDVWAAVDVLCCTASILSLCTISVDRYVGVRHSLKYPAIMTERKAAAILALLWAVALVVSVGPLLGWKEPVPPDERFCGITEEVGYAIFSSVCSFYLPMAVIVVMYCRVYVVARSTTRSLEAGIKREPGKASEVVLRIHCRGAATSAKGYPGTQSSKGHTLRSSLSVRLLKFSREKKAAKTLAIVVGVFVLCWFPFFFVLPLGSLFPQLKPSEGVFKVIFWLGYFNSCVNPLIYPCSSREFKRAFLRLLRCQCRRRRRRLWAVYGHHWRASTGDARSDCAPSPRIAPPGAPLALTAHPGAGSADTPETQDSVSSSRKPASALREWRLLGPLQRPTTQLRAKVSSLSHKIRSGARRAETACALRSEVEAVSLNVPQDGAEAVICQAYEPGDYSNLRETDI
T1 sequence (P43140 whole entry): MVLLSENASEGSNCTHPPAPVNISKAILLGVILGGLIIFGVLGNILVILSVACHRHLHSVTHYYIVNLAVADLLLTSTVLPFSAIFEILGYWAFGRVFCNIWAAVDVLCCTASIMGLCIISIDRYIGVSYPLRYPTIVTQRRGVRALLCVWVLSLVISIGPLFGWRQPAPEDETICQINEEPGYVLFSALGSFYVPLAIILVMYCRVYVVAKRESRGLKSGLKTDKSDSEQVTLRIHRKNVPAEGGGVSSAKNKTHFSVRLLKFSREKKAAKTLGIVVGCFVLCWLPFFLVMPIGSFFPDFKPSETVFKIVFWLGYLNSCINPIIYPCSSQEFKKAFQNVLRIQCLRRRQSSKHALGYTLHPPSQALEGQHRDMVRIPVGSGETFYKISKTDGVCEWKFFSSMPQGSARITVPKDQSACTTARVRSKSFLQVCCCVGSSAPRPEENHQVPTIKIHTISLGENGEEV
Outline: (§2)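 Isolated rat vas deferens; contractions recorded isometrically with a force-displacement transducer.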

[2] = molecular target: T2, Adrenergic receptor alpha-1 (Rattus norvegicus) (UniProt P15823+P23944+P43140); assay: as §1; format: functional, tissue-based; outline: as §2
[3] = molecular target: T1, Adrenergic receptor alpha-1; assay: (§3) Tested for alpha adrenergic receptor agonistic activity on isolated rat vas deferens; format: functional, tissue-based; outline: as §2
[4] = molecular target: T2, Adrenergic receptor alpha-1 (Rattus norvegicus); assay: as §3; format: functional, tissue-based; outline: as §2
[5] = molecular target: T2, Adrenergic receptor alpha-1 (Rattus norvegicus); conditions: Vas deferens
[6] = molecular target: T2, Adrenergic receptor alpha-1 (Rattus norvegicus); conditions: Vas deferens; remark: listed apart in the source
Adrenergic receptor beta [7] = molecular target: T3, Adrenergic receptor beta (Homo sapiens, UniProt P08588+P07550+P13945); conditions: Cavia porcellus
Adrenergic receptor beta [8] = molecular target: T3, Adrenergic receptor beta; assay: Inhibition of beta adrenergic receptor on isolated guinea pig atria against isoprenaline at 4E-8M; design: species or system Cavia porcellus; conditions: target entry is the homologue from another species

Structure (SMILES)	pA2 [1]	pA2-pA10 [2]	pA10 [2]	also measured
COc1ccc(OC)c(C2OCCNC2C)c1 (stereo not drawn)	3.48	0.27	3.2	–
COc1ccc(OC)c(C2CNCCO2)c1 (stereo not drawn)	3.4	0.45	2.95	–
CNCC(O)c1cc(OC)ccc1OC (stereo not drawn)	–	–	–	pA2 [3]: 3.91; pA10 [4]: 3.16; pD2 [4]: 5.22; pD10 [4]: 6.07
COc1ccc(OC)c(C2CN(C(C)C)CCO2)c1 (stereo not drawn)	3.14	0.19	2.95	–
COc1ccc(OC)c(C2CN(C)CCO2)c1 (stereo not drawn)	3.61	0.76	2.85	–
COc1ccc(OC)c(C(O)CN)c1 (stereo not drawn) [DESGLYMIDODRINE]	4.04	0.74	3.3	pD10 [5]: 6; pD2 [6]: 5.15
COc1ccc(OC)c(C(O)C(C)N)c1 (stereo not drawn)	–	–	–	pD10 [5]: 5.61; pD2 [6]: 4.42
Cc1ccc(N(CC2=NCCN2)c2cccc(O)c2)cc1	–	–	–	pA10 [4]: 6.02
COc1ccc(OC)c(C(O)CNC(C)C)c1 (stereo not drawn)	–	0.26	2.48	pA10 (Adrenergic receptor beta [7]): 4.08; pA2 (Adrenergic receptor beta [8]): 4.77
